Source: ChEMBL document CHEMBL3822365, “Probing the Anticancer Action of Oridonin with Fluorescent Analogues: Visualizing Subcellular Localization to Mitochondria” (J Med Chem, 2016)
Activity calls are given as the source filed them. The rule behind the calls is not given here.

Experiments:
[1] = Cytotoxicity against human Bel7402 cells assessed as growth inhibition at 100 uM after 72 hrs by MTT assay; type: functional; conditions: Bel-7402, 72 h, read-out: GI
Procedure, shortened: (§1)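 Bel-7402 cells exposed to compound for 72 h, then MTT read-out of percent growth inhibition at the single stated concentration. Values are the mean of three independent experiments.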

[2] = Cytotoxicity against human Bel7402 cells assessed as growth inhibition at 10 uM after 72 hrs by MTT assay; type: functional; conditions: Bel-7402, 72 h, read-out: GI; procedure, shortened: as §1
[3] = Cytotoxicity against human Bel7402 cells assessed as growth inhibition at 1 uM after 72 hrs by MTT assay; type: functional; conditions: Bel-7402, 72 h, read-out: GI; procedure, shortened: as §1
HepG2 [4] = experiment: Drug uptake in human HepG2 cells at 50 to 100 uM after 1 hr by inverted confocal microscopy; type: ADME, cell-based; conditions: hepg2, 1 h
Procedure, shortened: (§2)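 HepG2 cells incubated with probe for 1 h, then intracellular fluorescence imaged by fluorescence microscopy.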

HepG2 [5] = experiment: Cytotoxicity against human HepG2 cells assessed as inhibition of cell proliferation after 72 hrs by MTT assay; type: functional, cell-based; conditions: HepG2, 72 h
Procedure, shortened: (§3)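 Log-phase cells seeded at 5 × 10^4 cells/mL and exposed to compound for 72 h at 37 °C, 5% CO2. MTT (5 mg/mL) added for a further 4 h, formazan dissolved in DMSO, OD read at 490 nm. Negative reference 0.1% DMSO, positive reference paclitaxel. IC50 given as mean ± SD, n = 3.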

A549 [6] = experiment: Cytotoxicity against human A549 cells assessed as inhibition of cell proliferation after 72 hrs by MTT assay; type: functional, cell-based; conditions: A549, 72 h; procedure, shortened: as §3
HeLa = experiment: Cytotoxicity against human HeLa cells assessed as inhibition of cell proliferation after 72 hrs by MTT assay; type: functional, cell-based; procedure, shortened: as §3
HepG2 [7] = experiment: Drug uptake in human HepG2 cells at 20 uM after 1 hr by inverted confocal microscopy; type: ADME, cell-based; conditions: hepg2, 1 h; procedure, shortened: as §2
A549 [8] = experiment: Dissipation of mitochondrial membrane potential in human A549 cells at 20 uM after 1 to 48 hrs by […]; type: functional, cell-based
[9] = Antiproliferative activity against human NCI-H929 cells assessed as reduction in cell viability after 24 to 72 hrs by MTT assay; type: functional, cell-based
HepG2 [10] = experiment: Drug uptake in human HepG2 cells at 5 uM after 1 hr by inverted confocal microscopy; type: ADME, cell-based; conditions: hepg2, 1 h
Procedure, shortened: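 HepG2 cells were incubated with probe at 5 μM for 1 h and then examined by fluorescence microscopy for intracellular staining.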

HepG2 [11] = experiment: Drug uptake in human HepG2 cells at 1 uM after 5 mins by inverted confocal microscopy; type: ADME, cell-based; conditions: hepg2, 5 min
A549 [12] = experiment: Drug uptake in human A549 cells at 1 uM after 5 mins by inverted confocal microscopy; type: ADME, cell-based; conditions: a549, 5 min
HepG2 [13] = experiment: Drug uptake in human HepG2 cells at 1 uM after 12 hrs by inverted confocal microscopy; type: ADME, cell-based; conditions: hepg2, 12 h
Procedure, shortened: (§4)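 Live A549 or HepG2 cells were given 1 μM probe for 12 h and washed with media. Confocal imaging used ex 405/em 460 nm at 40× on an inverted microscope. Each experiment was repeated three times.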

[14] = Drug uptake in human A549 cell cytoplasm at 1 uM after 12 hrs by inverted confocal microscopy; type: ADME, cell-based; conditions: a549, 12 h; procedure, shortened: as §4
[15] = Drug uptake in mitochondria of human A549 cells at 1 uM after 1 hr by MitoTracker staining based confocal laser scanning microscopy; type: ADME; conditions: a549, 1 h
Procedure, shortened: (§5)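 A549 cells were treated with 1 μM probe for 1, 3, 12 or 24 h and washed in PBS. They were then stained with MitoTracker Red CMXRos (200 nM, 0.5 h), washed in cold PBS, fixed with paraformaldehyde and imaged by confocal laser scanning microscopy. Mitochondrial overlap was quantified as Pearson's coefficient (Rr).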

[16] = Drug uptake in mitochondria of human A549 cells at 1 uM after 12 hrs by MitoTracker staining based confocal laser scanning microscopy; type: ADME; conditions: a549, 12 h; procedure, shortened: as §5
[17] = Drug uptake in mitochondria of human A549 cells at 1 uM after 24 hrs by MitoTracker staining based confocal laser scanning microscopy; type: ADME; conditions: a549, 24 h; procedure, shortened: as §5
A549 [18] = experiment: Dissipation of mitochondrial membrane potential in human A549 cells at 1 uM by JC-1 staining based confocal microscopy; type: functional, cell-based; conditions: TDE = time-dependent effect
Procedure, shortened: (§6)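 A549 cells were exposed to 1 μM compound for 12 to 48 h. They were then loaded with JC-1 at 10 μg/mL for 30 min at 37 °C and washed in PBS for 5 min. Aggregate (red, ex 525/em 600 nm) and monomer (green, ex 490/em 535 nm) signals were read by microplate reader or confocal microscope. Value is the red:green ratio, 10000 cells per condition, mean ± SD of three independent experiments.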

A549 [19] = experiment: Dissipation of mitochondrial membrane potential in human A549 cells assessed as ratio of red to green fluorescence at 1 uM after 12 to 48 hrs by JC-1 staining based confocal microscopy; type: functional; procedure, shortened: as §6
A549 [20] = experiment: Dissipation of mitochondrial membrane potential in human A549 cells assessed as ratio of red to green fluorescence at 1 uM after 48 hrs by JC-1 staining based confocal microscopy; type: functional; procedure, shortened: as §6
A549 [21] = experiment: Drug uptake in human A549 cells at 1 uM preincubated with oridonin for 24 hrs followed by compound addition measured after 1 hr by confocal microscopy; type: ADME, cell-based; conditions: a549, 1 h
A549 [22] = experiment: Drug uptake in human A549 cells at 1 uM preincubated with compound 25 for 24 hrs followed by compound addition measured after 1 hr by confocal microscopy; type: ADME, cell-based; conditions: a549, 1 h
A549 [23] = experiment: Drug uptake in human A549 cells at 1 uM preincubated with compound 26 for 24 hrs followed by compound addition measured after 1 hr by confocal microscopy; type: ADME, cell-based; conditions: a549, 1 h
A549 [24] = experiment: Dissipation of mitochondrial membrane potential in human A549 cells at 10 uM after 36 hrs by JC-1 staining based confocal microscopy; type: functional, cell-based
Procedure, shortened: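 A549 cells were exposed to 10 μM compound for 36 h or left untreated. They were then loaded with 10 μg/mL JC-1 for 30 min at 37 °C and washed 5 min in PBS. The red-to-green fluorescence shift was viewed by confocal microscopy. Done in triplicate.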

A549 [25] = experiment: Induction of apoptosis in human A549 cells assessed as cytochrome c release from mitochondria to cytosol at 3 uM after 24 to 48 hrs by MitoTracker probe/DAPI staining based confocal laser scanning microscopy; type: functional, cell-based
Procedure, shortened: (§7)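 A549 cells exposed to compound for 24 or 48 h, then stained with MitoTracker Red for 30 min. Cells fixed in 4% formaldehyde, permeabilized with 0.2% Triton X-100 and blocked in 5% BSA for 1 h. Anti-cytochrome c primary antibody applied overnight at 4 °C, then Alexa Fluor 488 goat anti-rabbit for 2 h. DAPI nuclear counterstain, imaged by confocal microscopy.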

A549 [26] = experiment: Induction of apoptosis in human A549 cells assessed as cytochrome c release from mitochondria to cytosol at 5 uM after 24 to 48 hrs by MitoTracker probe/DAPI staining based confocal laser scanning microscopy; type: functional, cell-based; procedure, shortened: as §7
K562 = experiment: Antiproliferative activity against human K562 cells; type: functional, cell-based

Compound	inhibition of growth at 100 µM [1] [%]	inhibition of growth at 10 µM [2] [%]	inhibition of growth at 1 µM [3] [%]	IC50 (HepG2 [5]) [µM]	IC50 (A549 [6]) [µM]	IC50 (HeLa) [µM]	other results
CCN(CC)c1ccc2cc(C(=O)OCCO)c(=O)oc2c1	9.5	3.7	0.7	–	–	–	Drug uptake (HepG2 [4]): Not Active
C=C1C(=O)[C@]23[C@H](OC(=O)CCC(=O)OCCOC(=O)c4cc5ccc(N(CC)CC)cc5oc4=O)[C@H]1CC[C@H]2[C@@]12CO[C@@]3(O)[C@@H](O)[C@@H]1C(C)(C)CC[C@@H]2O	94.4	72.4	11.5	–	–	–	–
CCN(CC)c1ccc2cc(C(=O)OCCCCOC(=O)CCCC(=O)O[C@@H]3[C@H]4CC[C@H]5[C@@]67CO[C@@](O)([C@@H](O)[C@@H]6C(C)(C)CC[C@@H]7O)[C@@]35C(=O)[C@@H]4C)c(=O)oc2c1	37.2	3.7	1.8	144	78	79.6	Drug uptake (HepG2 [7]): Not Active; Activity (A549 [8]): inactive
C=C1C(=O)[C@]23[C@H](OC(=O)CCCC(=O)OCCCOC(=O)c4cc5ccc(N(CC)CC)cc5oc4=O)[C@H]1CC[C@H]2[C@@]12CO[C@@]3(O)[C@@H](O)[C@@H]1C(C)(C)CC[C@@H]2O	94.6	89.9	2.7	–	–	–	–
C=C1C(=O)[C@]23[C@H](O)[C@H]1CC[C@H]2[C@]12CCCC(C)(C)[C@H]1[C@H](O)[C@@]3(O)OC2	–	–	–	–	–	–	IC50 [9]: 0.85 µM
C=C1C(=O)[C@]23[C@H](OC(=O)CCCC(=O)OCCOCCOC(=O)c4cc5ccc(N(CC)CC)cc5oc4=O)[C@H]1CC[C@H]2[C@@]12CO[C@@]3(O)[C@@H](O)[C@@H]1C(C)(C)CC[C@@H]2O	94.6	70.1	1.4	–	–	–	–
C[C@H]1C(=O)[C@]23[C@H](O)[C@H]1CC[C@H]2[C@@]12CO[C@@]3(O)[C@@H](O)[C@@H]1C(C)(C)CC[C@@H]2O	57.2	4.2	2.1	70.6	67	52.7	–
C=C1C(=O)[C@]23[C@H](OC(=O)Cc4cc(=O)oc5cc(N(C)C)ccc45)[C@H]1CC[C@H]2[C@@]12CO[C@@]3(O)[C@@H](O)[C@@H]1C(C)(C)CC[C@@H]2O	92.4	94.5	13.6	–	–	–	–
C=C1C(=O)[C@]23[C@H](OC(=O)CCCC(=O)OCCCCOC(=O)c4cc5ccc(N(CC)CC)cc5oc4=O)[C@H]1CC[C@H]2[C@@]12CO[C@@]3(O)[C@@H](O)[C@@H]1C(C)(C)CC[C@@H]2O	93.8	94	88.6	2.6	5.1	2	Drug uptake (HepG2 [10]): Active; Drug uptake (HepG2 [11]): Active; Drug uptake (A549 [12]): Active; Drug uptake (HepG2 [13]): Active; Drug uptake [14]: Active; Drug uptake [15]: Active; Drug uptake [16]: Active; Drug uptake [17]: Not Active; Activity (A549 [18]): tde; Ratio (A549 [19]): 1.496; Ratio (A549 [20]): 0.312; Activity (A549 [21]): Not Active; Drug uptake (A549 [22]): Not Active; Drug uptake (A549 [23]): Active
C=C1C(=O)[C@]23[C@H](O)[C@H]1CC[C@H]2[C@@]12CO[C@]3(O)[C@@H](O)[C@@H]1C(C)(C)CC[C@@H]2O [ORIDONIN]	94.6	94.8	37.9	15.2	10.4	17.8	Activity (A549 [24]): Active; Activity (A549 [25]): Active; Activity (A549 [26]): Active
C=C1C(=O)[C@]23[C@H](OC(=O)CCC(=O)OCCOC(=O)Cc4cc(=O)oc5cc(N(C)C)ccc45)[C@H]1CC[C@H]2[C@@]12CO[C@@]3(O)[C@@H](O)[C@@H]1C(C)(C)CC[C@@H]2O	93.3	46.4	1.1	8.8	11.2	4.6	Drug uptake (HepG2 [10]): Active; Drug uptake (HepG2 [13]): Active; Drug uptake [14]: Active
C=C1C(=O)[C@]23[C@H](OC(=O)CCCCCCC)[C@H]1CC[C@H]2[C@@]12CO[C@@]3(O)[C@@H](O)[C@@H]1C(C)(C)CC[C@@H]2O	94.7	92.7	57.5	–	–	–	–
C=C1C(=O)[C@]23[C@H](OC(=O)CCCC(=O)OCCOC(=O)c4cc5ccc(N(CC)CC)cc5oc4=O)[C@H]1CC[C@H]2[C@@]12CO[C@@]3(O)[C@@H](O)[C@@H]1C(C)(C)CC[C@@H]2O	94.6	85	4.9	–	–	–	–
C=C1C(=O)[C@]23C[C@H]1CC[C@H]2[C@]1(COC3=O)[C@@H](OC(C)=O)CCC(C)(C)[C@H]1CO	–	–	–	–	–	–	IC50 (K562): 3.56 µM
